pIC50: −log10 of the molar value. Activity calls are given as the source filed them. The calls are words filed in the database; no cut-off is given here.
Columns and labels:
Rattus norvegicus [1] = assay: Antiinflammatory activity in Sprague-Dawley/Wistar rat assessed as decrease in carrageenan-induced paw edema at 20 mg/kg, po administered 3 hrs 30 mins after carrageenan-challenge measured after 60 mins (reference value: 2.48 +/- 0.06 mL); type: functional
Rattus norvegicus [2] = assay: Antiinflammatory activity in Sprague-Dawley/Wistar rat assessed as decrease in carrageenan-induced hyperalgesia at 40 mg/kg, po administered 4 hrs after carrageenan-challenge measured after 30 mins (reference value: 34.8 +/- 3.0 g); type: functional
Rattus norvegicus [3] = assay: Antiinflammatory activity in Sprague-Dawley/Wistar rat assessed as decrease in carrageenan-induced paw edema at 40 mg/kg, po administered 3 hrs 30 mins after carrageenan-challenge measured after 60 mins (reference value: 2.48 +/- 0.06 mL); type: functional
Rattus norvegicus [4] = assay: Antiinflammatory activity in Sprague-Dawley/Wistar rat assessed as decrease in carrageenan-induced hyperalgesia at 20 mg/kg, po administered 4 hrs after carrageenan-challenge measured after 120 mins (reference value: 31.4 +/- 3.7 g); type: functional
Mus musculus = assay: Antinociceptive activity in po dosed Swiss albino mouse assessed as reduction in number of acetic acid-induced writhing counted 5 mins after acetic acid challenge counted for 10 mins; type: functional; settings: read-out: MED
In short: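 Male Swiss albino mice (23-25 g) dosed orally, then given 0.6% acetic acid (10 mL/kg) ip. Stretching movements counted for 10 min, starting 5 min after the acetic acid. Control group received CMC. At least 7 mice/group; mean ± SEM, ANOVA with Fisher's PLSD.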

Rattus norvegicus [5] = assay: Antiinflammatory activity in Sprague-Dawley/Wistar rat assessed as decrease in carrageenan-induced hyperalgesia at 20 mg/kg, po administered 4 hrs after carrageenan-challenge measured after 60 mins (reference value: 33.9 +/- 3.7 g); type: functional
Rattus norvegicus [6] = assay: Antiinflammatory activity in Sprague-Dawley/Wistar osteoarthritis model rat assessed as decrease in monoiodoacetate-induced hyperalgesia at 20 mg/kg, po bid for 14 days administered from day of monoiodoacetate-challenge followed by additional compound treatment after 30 mins […] by paw pressure test (reference value: 30.4 +/- 3.1 g); type: functional
Rattus norvegicus [7] = assay: Antiinflammatory activity in Sprague-Dawley/Wistar osteoarthritis model rat assessed as decrease in monoiodoacetate-induced hyperalgesia at 20 mg/kg, po bid for 14 days administered from day of monoiodoacetate-challenge […] post by paw pressure test (reference value: 32.6 +/- 2.9 g); type: functional
[8] = target: Prostaglandin G/H synthase 1 (Homo sapiens, UniProt P23219); assay: Inhibition of COX1 in human whole blood assessed as reduction in TXB2 generation
In short: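 Clotting assay in whole blood from three healthy volunteers with no NSAID for 2 weeks. Compounds in DMSO were added at 0.1-300 µM final. Blood clotted in glass tubes at 37 °C for 1 h. Serum TXB2 was measured by RIA as a reflection of platelet COX-1 activity driven by endogenous thrombin.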

Rattus norvegicus [9] = assay: Antiinflammatory activity in Sprague-Dawley/Wistar rat assessed as decrease in carrageenan-induced hyperalgesia at 40 mg/kg, po administered 4 hrs after carrageenan-challenge measured after 60 mins (reference value: 33.9 +/- 3.7 g); type: functional
[10] = target: T1, Prostaglandin G/H synthase 1 (Mus musculus, UniProt P22437); assay: Inhibition of arachidonic acid-induced COX1 activity in mouse J774 cells assessed as decrease in PGE2 levels incubated for 15 mins prior to arachidonic acid-challenge measured after 30 mins by RIA; type: cell-based
T1 sequence (P22437 whole entry): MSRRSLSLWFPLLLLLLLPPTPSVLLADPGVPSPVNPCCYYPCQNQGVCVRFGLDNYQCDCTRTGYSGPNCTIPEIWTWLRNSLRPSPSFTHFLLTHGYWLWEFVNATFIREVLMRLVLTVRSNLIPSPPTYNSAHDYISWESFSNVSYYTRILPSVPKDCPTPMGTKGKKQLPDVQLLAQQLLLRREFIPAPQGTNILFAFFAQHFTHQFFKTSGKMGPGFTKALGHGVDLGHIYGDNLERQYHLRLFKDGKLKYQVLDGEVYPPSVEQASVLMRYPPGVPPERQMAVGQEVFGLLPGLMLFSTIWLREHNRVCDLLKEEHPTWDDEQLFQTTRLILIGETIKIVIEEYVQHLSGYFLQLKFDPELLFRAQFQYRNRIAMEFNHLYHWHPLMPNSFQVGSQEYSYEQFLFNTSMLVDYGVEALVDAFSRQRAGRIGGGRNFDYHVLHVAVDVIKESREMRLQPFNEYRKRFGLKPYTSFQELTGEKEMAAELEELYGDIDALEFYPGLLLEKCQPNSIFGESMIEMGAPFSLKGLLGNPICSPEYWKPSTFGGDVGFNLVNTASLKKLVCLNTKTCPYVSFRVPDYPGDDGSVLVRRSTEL
In short: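 Cells were in DMEM with 10% FBS and adhered for 2 h at 37 °C. They were pretreated with compound (10 µM; 0.1-1 µM where inhibition exceeded 50%) for 15 min, then given 15 µM arachidonic acid for 30 min at 37 °C. Supernatant PGE2 was measured by RIA. Triplicate wells were used and the mean of three experiments reported. IC50 came from a variable-slope sigmoidal fit.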

Bos taurus = organism: Bos taurus; assay: (§1) Inhibition of interleukin 1 beta-induced glycosaminoglycan release in bovine articular cartilage of metacarpophalangeal joints of feet treated 48 hrs after interleukin 1beta-challenge by DMB colorimetric assay; type: functional
In short: (§2)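 Bovine metacarpophalangeal cartilage slices (about 100 mg per well) were cultured in serum-free DMEM at 37 °C, 5% CO2, with medium changed on days 1 and 2. On day 3 the slices were challenged with IL-1β 30 ng/mL plus compound for 48 h. GAG release was measured by the DMB (Farndale) assay and expressed as % of IL-1β alone, n = 3. EC50 is given with 95% CI.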

[11] = as §1; type: functional, Bos taurus; in short: as §2
Rattus norvegicus [12] = assay: Antiinflammatory activity in Sprague-Dawley/Wistar rat assessed as decrease in carrageenan-induced hyperalgesia at 40 mg/kg, po administered 4 hrs after carrageenan-challenge measured after 120 mins (reference value: 31.4 +/- 3.7 g); type: functional
Aorta = assay: Vasorelaxant activity in Wistar rat endothelium-removed thoracic aortic rings assessed as reduction of KCl-induced vasoconstriction at 0.001 uM to 10 uM treated after KCl-challenge relative to control; type: functional
In short: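 Thoracic aortic rings from male Wistar rats (250-350 g), endothelium removed by rubbing; removal confirmed as <10% relaxation to ACh 10 µM in KCl 30 mM-contracted rings. Rings contracted with KCl 30 mM; at plateau, 3-fold increasing compound concentrations (1 nM-10 µM) added. Isometric tension recorded. Emax given as % of KCl tone; pIC50 as -log molar concentration halving that tone. 6-10 experiments; also run with ODQ 1 µM.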

Rattus norvegicus [13] = assay: Antiinflammatory activity in Sprague-Dawley/Wistar rat assessed as decrease in carrageenan-induced hyperalgesia at 20 mg/kg, po administered 4 hrs after carrageenan-challenge measured after 30 mins (reference value: 34.8 +/- 3.0 g); type: functional
[14] = target: T2, Prostaglandin G/H synthase 2 (Homo sapiens) (UniProt P35354); assay: Inhibition of COX2 in human whole blood assessed as reduction in LPS-induced PGE2 generation pre-treated prior to LPS-challenge
T2 sequence (whole entry): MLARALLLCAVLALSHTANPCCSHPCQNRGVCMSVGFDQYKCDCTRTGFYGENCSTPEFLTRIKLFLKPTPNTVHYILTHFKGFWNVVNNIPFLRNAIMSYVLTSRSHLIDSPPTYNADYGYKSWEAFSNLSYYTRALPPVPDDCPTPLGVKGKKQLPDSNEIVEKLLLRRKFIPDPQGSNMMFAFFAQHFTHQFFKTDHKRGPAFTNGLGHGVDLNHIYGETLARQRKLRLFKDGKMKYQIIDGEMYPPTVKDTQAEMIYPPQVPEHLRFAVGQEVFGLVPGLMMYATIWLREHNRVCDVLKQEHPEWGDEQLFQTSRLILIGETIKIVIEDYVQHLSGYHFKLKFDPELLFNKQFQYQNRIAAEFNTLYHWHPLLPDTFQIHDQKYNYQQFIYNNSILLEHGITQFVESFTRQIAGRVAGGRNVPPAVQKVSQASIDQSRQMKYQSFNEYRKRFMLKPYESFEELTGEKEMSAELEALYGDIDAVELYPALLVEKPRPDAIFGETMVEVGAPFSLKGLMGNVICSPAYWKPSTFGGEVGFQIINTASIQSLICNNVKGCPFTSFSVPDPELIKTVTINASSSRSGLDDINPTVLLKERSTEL
In short: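 Heparinized whole blood came from three healthy volunteers pretreated with aspirin 300 mg 48 h before sampling to suppress platelet COX-1. Compounds in DMSO were added at 0.1-300 µM final. Blood was incubated with LPS 10 µg/mL for 24 h at 37 °C. Plasma PGE2 was measured by RIA.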

Rattus norvegicus [15] = assay: Antiinflammatory activity in Sprague-Dawley/Wistar rat assessed as decrease in carrageenan-induced hyperalgesia at 3 mg/kg, po administered 4 hrs after carrageenan-challenge measured after 60 mins (reference value: 33.9 +/- 3.7 g); type: functional
Rattus norvegicus [16] = assay: Antiinflammatory activity in Sprague-Dawley/Wistar rat assessed as decrease in carrageenan-induced hyperalgesia at 10 mg/kg, po administered 4 hrs after carrageenan-challenge measured after 30 mins (reference value: 34.8 +/- 3.0 g); type: functional
Rattus norvegicus [17] = assay: Antiinflammatory activity in Sprague-Dawley/Wistar rat assessed as decrease in carrageenan-induced hyperalgesia at 10 mg/kg, po administered 4 hrs after carrageenan-challenge measured after 120 mins (reference value: 31.4 +/- 3.7 g); type: functional
Rattus norvegicus [18] = assay: Antiinflammatory activity in Sprague-Dawley/Wistar rat assessed as decrease in carrageenan-induced paw edema at 3 mg/kg, po administered 3 hrs 30 mins after carrageenan-challenge measured after 60 mins (reference value: 2.48 +/- 0.06 mL); type: functional
Rattus norvegicus [19] = assay: Antiinflammatory activity in Sprague-Dawley/Wistar rat assessed as decrease in carrageenan-induced hyperalgesia at 3 mg/kg, po administered 4 hrs after carrageenan-challenge measured after 120 mins (reference value: 31.4 +/- 3.7 g); type: functional
Rattus norvegicus [20] = assay: Antiinflammatory activity in Sprague-Dawley/Wistar rat assessed as decrease in carrageenan-induced paw edema at 10 mg/kg, po administered 3 hrs 30 mins after carrageenan-challenge measured after 60 mins (reference value: 2.48 +/- 0.06 mL); type: functional
Rattus norvegicus [21] = assay: Antiinflammatory activity in Sprague-Dawley/Wistar rat assessed as decrease in carrageenan-induced hyperalgesia at 3 mg/kg, po administered 4 hrs after carrageenan-challenge measured after 30 mins (reference value: 34.8 +/- 3.0 g); type: functional
Rattus norvegicus [22] = assay: Antiinflammatory activity in Sprague-Dawley/Wistar rat assessed as decrease in carrageenan-induced hyperalgesia at 10 mg/kg, po administered 4 hrs after carrageenan-challenge measured after 60 mins (reference value: 33.9 +/- 3.7 g); type: functional

Sequence of Prostaglandin G/H synthase 1 (Homo sapiens, UniProt P23219) (P23219 whole entry): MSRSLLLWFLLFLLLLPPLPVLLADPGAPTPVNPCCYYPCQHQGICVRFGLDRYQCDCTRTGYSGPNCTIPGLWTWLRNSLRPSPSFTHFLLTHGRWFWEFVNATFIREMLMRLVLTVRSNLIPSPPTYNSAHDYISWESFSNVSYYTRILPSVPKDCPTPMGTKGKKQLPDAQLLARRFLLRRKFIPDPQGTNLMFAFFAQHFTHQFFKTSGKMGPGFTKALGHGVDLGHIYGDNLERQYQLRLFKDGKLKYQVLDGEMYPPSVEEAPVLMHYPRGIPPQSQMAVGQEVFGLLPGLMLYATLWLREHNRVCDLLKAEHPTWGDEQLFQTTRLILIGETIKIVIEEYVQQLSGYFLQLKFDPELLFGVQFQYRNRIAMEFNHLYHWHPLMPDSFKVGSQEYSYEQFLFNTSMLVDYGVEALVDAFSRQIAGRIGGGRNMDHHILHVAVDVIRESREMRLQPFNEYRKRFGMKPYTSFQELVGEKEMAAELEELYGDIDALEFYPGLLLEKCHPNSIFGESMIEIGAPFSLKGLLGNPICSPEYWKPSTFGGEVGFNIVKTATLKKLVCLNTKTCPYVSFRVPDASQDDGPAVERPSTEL

Cc1c(CCOCCO)cc(-c2ccc(S(C)(=O)=O)cc2)n1-c1ccc(F)cc1
Activity (Rattus norvegicus [1]): 2.01 mL | Activity (Rattus norvegicus [2]): 57.2 g | Activity (Rattus norvegicus [3]): 1.95 mL | Activity (Rattus norvegicus [4]): 38.3 g | minimal effective dose (Mus musculus): 40 mg/kg | Activity (Rattus norvegicus [5]): 38.7 g | Activity (Rattus norvegicus [6]): 51.2 g | Activity (Rattus norvegicus [7]): 49.7 g | pIC50 [8]: 4.70 | IC80 [8]: 37.1 µM | inhibition [8]: Dose-dependent effect | Activity (Rattus norvegicus [9]): 58.3 g | pIC50 [10]: < 5.00 | inhibition (Bos taurus): Dose-dependent effect | pIC50 [11]: 4.48 | Activity (Rattus norvegicus [12]): 47.6 g | Emax (Aorta): inactive | Activity (Rattus norvegicus [13]): 46.8 g | IC80 [14]: 2.31 µM | inhibition [14]: Dose-dependent effect

Cc1ccc(-c2cc(C(F)(F)F)nn2-c2ccc(S(N)(=O)=O)cc2)cc1 [CELECOXIB]
Activity (Rattus norvegicus [15]): 41.6 g | minimal effective dose (Mus musculus): 3 mg/kg | Activity (Rattus norvegicus [16]): 52.9 g | Activity (Rattus norvegicus [17]): 39.8 g | Activity (Rattus norvegicus [18]): 2.35 mL | Activity (Rattus norvegicus [19]): 40.7 g | Activity (Rattus norvegicus [20]): 1.45 mL | Activity (Rattus norvegicus [21]): 44.3 g | Activity (Rattus norvegicus [22]): 48.3 g

— ChEMBL document CHEMBL2331234, “Novel analgesic/anti-inflammatory agents: 1,5-diarylpyrrole nitrooxyalkyl ethers and related compounds as cyclooxygenase-2 inhibiting nitric oxide donors” (J Med Chem, 2013)
